For test [1], the system named is Pseudomonas aeruginosa. Kind of test: Antimicrobial activity against wild-type Pseudomonas aeruginosa PA14. In kind it is functional.
Test [2] relates to Pseudomonas aeruginosa. Kind of test: Inhibition of quorum sensing activity in wild-type Pseudomonas aeruginosa PA14 assessed as inhibition of pyocyanin production at 100 uM by spectrophotometry relative to control. In kind it is functional. The essentials:
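Wild-type P. aeruginosa PA14 cultures exposed to compound at 100 μM. Pyocyanin read as absorbance at 695 nm. Efficacy scaled so that wild-type pyocyanin level = 0% and absorbance equal to background medium = 100%.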

Active and inactive are the calls of the source. No rule for the calls is given here.

Consider `CCCCCCCCCCCC(=O)Nc1ccc2oc3c(c2c1)CCCC3`, for which the result in the test with Pseudomonas aeruginosa [1] was inactive. In addition, the Efficacy in the test with Pseudomonas aeruginosa [2] was found to be 6.1%.
For `O=C(CCCCC#Cc1cccc(F)c1)Nc1ccnc(C(F)(F)F)c1`, the outcome with Pseudomonas aeruginosa [1] was inactive. The Efficacy in the test on Pseudomonas aeruginosa [2] was determined as 97%.
In the case of `COc1cc(NC(=O)CC(=O)CCCOc2cccc(Br)c2)ccn1`, the outcome in the test on Pseudomonas aeruginosa [1] was inactive. The Efficacy in the test on Pseudomonas aeruginosa [2] is 40%.
The corresponding values for `O=C(CCCCCNc1cccc(F)c1)Nc1ccnc(C(F)(F)F)c1` are “inactive” and 100%.
`CCCCCCCCCCCC(=O)Nc1ccc2[nH]ccc2c1`: the result with Pseudomonas aeruginosa [1] was inactive. Further, the Efficacy in the test with Pseudomonas aeruginosa [2] is on record as -11%.
For the molecule `CCCCCCCCCCCC(=O)Nc1cccnc1`, the result in the test on Pseudomonas aeruginosa [1] was inactive. Moreover, the Efficacy in the test on Pseudomonas aeruginosa [2] was 34%.
As for `O=C(CCCCCCc1cccc(F)c1)Nc1ccnc(C(F)(F)F)c1`, in the test on Pseudomonas aeruginosa [1], the result was inactive. For the same molecule, in the test on Pseudomonas aeruginosa [2], the Efficacy turned out to be 96%.
For the molecule `CCCCCCCCCC(=O)CC(=O)Nc1ccc2c(c1)c1ccccc1n2CC`, the result in the test with Pseudomonas aeruginosa [1] was inactive. Besides, the Efficacy with Pseudomonas aeruginosa [2] was determined as 9.3%.
For the molecule `CCCCCCCCCC(=O)CC(=O)Nc1ccnc(OC)c1`, in the test with Pseudomonas aeruginosa [1], the outcome was inactive. In addition, the Efficacy in the test with Pseudomonas aeruginosa [2] came out at 24%.
Regarding `O=C(CCCCCOc1ccc(F)cc1F)Nc1ccnc(C(F)(F)F)c1`, the outcome with Pseudomonas aeruginosa [1] was inactive. In addition, the Efficacy with Pseudomonas aeruginosa [2] was found to be 49%.
On to `CCCCCCCCCCCC(=O)Nc1ccccn1`, for which the result in the test with Pseudomonas aeruginosa [1] was inactive. In addition, the Efficacy in the test on Pseudomonas aeruginosa [2] turned out to be 55%.
With `O=C(CCCCCOc1cccc(O)c1)Nc1ccnc(C(F)(F)F)c1`, the result in the test with Pseudomonas aeruginosa [1] was inactive. The Efficacy in the test with Pseudomonas aeruginosa [2] was 70%.
For the molecule `O=C(CCCCCOc1cccc(Br)c1)Nc1cc(C(F)(F)F)cc(C(F)(F)F)c1`, in the test on Pseudomonas aeruginosa [1], the result was inactive. The Efficacy in the test on Pseudomonas aeruginosa [2] was found to be 44%.
`CCCCCCCCCCCC(=O)Nc1ccnc(C)c1`: the result with Pseudomonas aeruginosa [1] was inactive. In the test on Pseudomonas aeruginosa [2], the Efficacy is recorded as -19%.
`CCCCCCCCCC(=O)CC(=O)Nc1ncccn1`: the result in the test with Pseudomonas aeruginosa [1] was inactive. Further, the Efficacy in the test on Pseudomonas aeruginosa [2] was -0.51%.
On to `CCCCCCCCCCCC(=O)N1CCN(c2ccncc2)CC1`, for which, in the test on Pseudomonas aeruginosa [1], the result was inactive. Further, the Efficacy with Pseudomonas aeruginosa [2] is -42%.
Consider `O=C(CCCCCOc1cccc(I)c1)Nc1ccnc(C(F)(F)F)c1`, for which the outcome in the test with Pseudomonas aeruginosa [1] was inactive. Also, in the test with Pseudomonas aeruginosa [2], the Efficacy turned out to be 95%.
For the molecule `CCCCCCCCCCCC(=O)Nc1ccnc(OC)c1`, the outcome in the test on Pseudomonas aeruginosa [1] was inactive. Besides, the Efficacy in the test on Pseudomonas aeruginosa [2] was -5.1%.
On to `O=C(CCCCCOc1cccc(Br)c1)Nc1ccnc(F)c1`, for which the result in the test with Pseudomonas aeruginosa [1] was inactive. For the same molecule, the Efficacy with Pseudomonas aeruginosa [2] worked out at 31%.
With `CCCCCCCCCCCCNC(=O)c1cc2ccccc2n1C`, the outcome in the test with Pseudomonas aeruginosa [1] was inactive. For the same molecule, in the test on Pseudomonas aeruginosa [2], the Efficacy is reported as -9.2%.
The corresponding values for `O=C(CCCCCSc1cccc(F)c1)Nc1ccnc(C(F)(F)F)c1` are “inactive” and 94%.
On to `CCCCCCCCCCCC(=O)Nc1cc(C)nc2ccccc12`, for which the outcome in the test with Pseudomonas aeruginosa [1] was inactive. For the same molecule, the Efficacy in the test with Pseudomonas aeruginosa [2] is listed as -24%.
As for `CCCCCCCCCCCC(=O)Nc1c(F)c(F)nc(F)c1F`, the result in the test with Pseudomonas aeruginosa [1] was inactive. Besides, the Efficacy in the test on Pseudomonas aeruginosa [2] was -12%.
As to `COc1cc(NC(=O)CCCCCOc2cccc(Br)c2)ncn1`, the result with Pseudomonas aeruginosa [1] was inactive. Further, in the test with Pseudomonas aeruginosa [2], the Efficacy is on record as 41%.
The corresponding values for `O=C(CCCCCOc1ccccc1F)Nc1ccnc(C(F)(F)F)c1` are “inactive” and 78%.
On the same counts, the results for `CCCCCCCCCC(=O)CC(=O)Nc1cnccn1` are “inactive” and 21%.
As to `CCCCCCCCCCCCNC(=O)Cc1c[nH]c2ccccc12`, the result with Pseudomonas aeruginosa [1] was inactive. Besides, the Efficacy in the test with Pseudomonas aeruginosa [2] is reported as 0.6%.
Regarding `CCCCCCCCCCCC(=O)Nc1ccncc1C(F)(F)F`, the outcome in the test on Pseudomonas aeruginosa [1] was inactive. Also, the Efficacy in the test on Pseudomonas aeruginosa [2] is on record as -17%.
For the molecule `CCCCCCCCCCCC(=O)Nc1cnccn1`, the outcome in the test on Pseudomonas aeruginosa [1] was inactive. Besides, the Efficacy in the test with Pseudomonas aeruginosa [2] was -38%.
For `CCCCCCCCCCCC(=O)Nc1ccncn1`, the outcome with Pseudomonas aeruginosa [1] was inactive. Further, the Efficacy in the test with Pseudomonas aeruginosa [2] was 55%.
As for `CCCCCCCCCC(=O)CC(=O)Nc1cccnc1`, the result with Pseudomonas aeruginosa [1] was inactive. For the same molecule, the Efficacy in the test on Pseudomonas aeruginosa [2] is 10%.
As to `O=C(CCCCCOc1ccc(Br)cc1)Nc1ccnc(C(F)(F)F)c1`, in the test on Pseudomonas aeruginosa [1], the outcome was inactive. Also, the Efficacy with Pseudomonas aeruginosa [2] came out at 88%.
As for `COc1cc(NC(=O)CCCCOc2cccc(Br)c2)ccn1`, the result in the test on Pseudomonas aeruginosa [1] was inactive. Moreover, the Efficacy in the test with Pseudomonas aeruginosa [2] stood at 81%.
Turning to `CCCCCCCCCCCC(=O)Nc1ccnc(Br)c1`, in the test on Pseudomonas aeruginosa [1], the result was inactive. Further, the Efficacy in the test on Pseudomonas aeruginosa [2] was determined as 34%.
On the same counts, the results for `CCCCCCCCCCCCCCCCOC(=O)C1COc2ccccc21` (configuration not stated) are “inactive” and 1.5%.
`CCCCCCCCCCCCNC(=O)c1ccncc1`: the outcome with Pseudomonas aeruginosa [1] was inactive. Moreover, the Efficacy with Pseudomonas aeruginosa [2] is reported as 13%.
As to `COc1cc(NC(=O)CCCCCCOc2cccc(Br)c2)ccn1`, the result with Pseudomonas aeruginosa [1] was inactive. In addition, the Efficacy with Pseudomonas aeruginosa [2] turned out to be 75%.
Turning to `O=C(CCCCCOc1cccc(Cl)c1)Nc1ccnc(C(F)(F)F)c1`, in the test on Pseudomonas aeruginosa [1], the result was inactive. The Efficacy with Pseudomonas aeruginosa [2] was found to be 101%.
Consider `CCCCCCCCCCCC(=O)Nc1ccncc1`, for which the result in the test with Pseudomonas aeruginosa [1] was inactive. For the same molecule, in the test on Pseudomonas aeruginosa [2], the Efficacy came out at 28%.
With `COc1cc(NC(=O)CCCCCOc2cccc(Br)c2)ccn1`, in the test with Pseudomonas aeruginosa [1], the result was inactive. The Efficacy with Pseudomonas aeruginosa [2] is 73%.
Turning to `COc1cc(NC(=O)CCCOc2cccc(Br)c2)ccn1`, the result in the test with Pseudomonas aeruginosa [1] was inactive. Also, in the test with Pseudomonas aeruginosa [2], the Efficacy is given as 20%.
Consider `O=C(CCCCCOc1ccccc1Br)Nc1ccnc(C(F)(F)F)c1`, for which, in the test on Pseudomonas aeruginosa [1], the result was inactive. In addition, the Efficacy with Pseudomonas aeruginosa [2] is reported as 94%.
As for `N#Cc1cccc(OCCCCCC(=O)Nc2ccnc(C(F)(F)F)c2)c1`, the outcome in the test with Pseudomonas aeruginosa [1] was inactive. Further, the Efficacy with Pseudomonas aeruginosa [2] was found to be 0.48%.
As to `CCCCCCCCCCCC(=O)O/N=C1\COc2ccccc21`, the result in the test on Pseudomonas aeruginosa [1] was inactive. In addition, the Efficacy in the test with Pseudomonas aeruginosa [2] is 12%.
On the same counts, the results for `O=C(CCCCCOc1cccc(C(F)(F)F)c1)Nc1ccnc(C(F)(F)F)c1` are “inactive” and 59%.
For the molecule `O=C(CCCCOc1cccc(Br)c1)Nc1ccnc(C(F)(F)F)c1`, the result with Pseudomonas aeruginosa [1] was inactive. The Efficacy in the test with Pseudomonas aeruginosa [2] is reported as 95%.
Take `CCCCCCCCCCCCNC(=O)c1c[nH]c2ccccc12`: the result in the test with Pseudomonas aeruginosa [1] was inactive. Moreover, in the test with Pseudomonas aeruginosa [2], the Efficacy is given as 4.4%.
The corresponding values for `CCCCCCCCCC(=O)CC(=O)Nc1ccccn1` are “inactive” and 44%.
Take `Cc1cc(NC(=O)CCCCCOc2cccc(Br)c2)ccn1`: the result in the test with Pseudomonas aeruginosa [1] was inactive. In the test with Pseudomonas aeruginosa [2], the Efficacy came out at 80%.
For `O=C(CCCCCOc1ccccc1O)Nc1ccnc(C(F)(F)F)c1`, the result in the test with Pseudomonas aeruginosa [1] was inactive. Moreover, the Efficacy in the test with Pseudomonas aeruginosa [2] is reported as 95%.
On to `COc1nccc(NC(=O)CCCCCOc2cccc(Br)c2)n1`, for which the result in the test on Pseudomonas aeruginosa [1] was inactive. Further, the Efficacy with Pseudomonas aeruginosa [2] came out at 16%.
Turning to `O=C(CCCCCOc1cccc(Br)c1)Nc1ccncc1C(F)(F)F`, in the test with Pseudomonas aeruginosa [1], the result was inactive. In addition, in the test with Pseudomonas aeruginosa [2], the Efficacy was 15%.
On the same counts, the results for `O=C(CCCCCOc1cccc(Br)c1)Nc1ccncn1` are “inactive” and 27%.
With `O=C(CCCCCOc1cccc(Br)c1)Nc1ccnc(Cl)c1`, in the test on Pseudomonas aeruginosa [1], the result was inactive. In addition, the Efficacy in the test with Pseudomonas aeruginosa [2] came out at 89%.
On the same counts, the results for `O=C(CCCCCOc1c(F)cccc1F)Nc1ccnc(C(F)(F)F)c1` are “inactive” and 66%.
The corresponding values for `O=C(CCCCCOc1ccc(F)cc1)Nc1ccnc(C(F)(F)F)c1` are “inactive” and 54%.
The corresponding values for `O=C(CCCOc1cccc(Br)c1)Nc1ccncc1` are “inactive” and 21%.
In the case of `CCCCCCCCCCCC(=O)OCc1ccncc1`, the outcome in the test on Pseudomonas aeruginosa [1] was inactive. Besides, in the test with Pseudomonas aeruginosa [2], the Efficacy was -15%.
The corresponding values for `O=C(CCCOc1cccc(Br)c1)Nc1ccnc(F)c1` are “inactive” and 32%.
On to `O=C(CCCCCOc1cccc(Br)c1)Nc1ccncc1`, for which, in the test with Pseudomonas aeruginosa [1], the outcome was inactive. Besides, in the test with Pseudomonas aeruginosa [2], the Efficacy amounted to 53%.
For the molecule `CCCCCCCCCC(=O)CC(=O)Nc1ccncn1`, the outcome with Pseudomonas aeruginosa [1] was inactive. In addition, in the test with Pseudomonas aeruginosa [2], the Efficacy was found to be 64%.
As for `Cc1cccc(OCCCCCC(=O)Nc2ccnc(C(F)(F)F)c2)c1`, in the test with Pseudomonas aeruginosa [1], the result was inactive. Moreover, the Efficacy with Pseudomonas aeruginosa [2] was 81%.
On to `CCCCCCCCCC(=O)CC(=O)Nc1ccnc(F)c1`, for which the outcome in the test on Pseudomonas aeruginosa [1] was inactive. Further, the Efficacy with Pseudomonas aeruginosa [2] is -8.5%.
`COc1cc(NC(=O)CCCCCOc2cccc(Br)c2)nc(OC)n1`: the result in the test with Pseudomonas aeruginosa [1] was inactive. Besides, in the test on Pseudomonas aeruginosa [2], the Efficacy was 15%.
On the same counts, the results for `CCCCCCCCCCCC(=O)Nc1ccc2c(c1)c1ccccc1n2CC` are “inactive” and -1%.
For the molecule `COc1cc(NC(=O)CCCCCCCOc2cccc(Br)c2)ccn1`, in the test with Pseudomonas aeruginosa [1], the outcome was inactive. For the same molecule, the Efficacy in the test with Pseudomonas aeruginosa [2] worked out at 60%.
Take `CCCCCCCCCCCC(=O)Nc1ncccn1`: the outcome in the test on Pseudomonas aeruginosa [1] was inactive. Also, in the test on Pseudomonas aeruginosa [2], the Efficacy is given as 23%.
On the same counts, the results for `O=C(CCCOc1cccc(Br)c1)Nc1ccnc(C(F)(F)F)c1` are “inactive” and 43%.
Turning to `CCCCCCCCCCCC(=O)NCc1ccncc1`, the outcome in the test with Pseudomonas aeruginosa [1] was inactive. Further, the Efficacy in the test on Pseudomonas aeruginosa [2] was determined as 7.7%.
`O=C(CCCCCOc1cccc([N+](=O)[O-])c1)Nc1ccnc(C(F)(F)F)c1`: the result in the test on Pseudomonas aeruginosa [1] was inactive. The Efficacy in the test with Pseudomonas aeruginosa [2] worked out at 39%.
As to `O=C(CCCCCOc1cccc(Br)c1)Nc1cccc(C(F)(F)F)c1`, the outcome in the test with Pseudomonas aeruginosa [1] was inactive. Also, the Efficacy with Pseudomonas aeruginosa [2] worked out at 62%.

For the origin of these results see ChEMBL document CHEMBL3407471, “Development of potent inhibitors of pyocyanin production in Pseudomonas aeruginosa” (J Med Chem, 2015).
